The values that follow come from ChEMBL document CHEMBL5523690, “Synergistic effect of tryptamine-urea derivatives to overcome the chromosomally-mediated colistin resistance in Klebsiella pneumoniae” (Bioorg Med Chem, 2024).

The subject of data set [1] is Pseudomonas aeruginosa. As to the kind of experiment: Antibacterial activity against chromosomally-mediated colistin resistant Pseudomonas aeruginosa 1002 assessed as inhibition of visible bacterial growth measured after 20 hrs under aerobic condition by two fold serial dilution assay. Type of data set: functional.
Data set [2] deals with Klebsiella pneumoniae. The data set can be described thus: Synergistic antibacterial activity against Klebsiella pneumoniae BA03057 assessed as fractional inhibitory concentration index incubated for 24 hrs under aerobic condition in presence of colistin by checkerboard assay. Type of data set: functional. Put shortly:
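Checkerboard against KP BA03057 at 5.10^5 CFU/mL. Colistin was two-fold diluted 0–64 µg/mL across compound two-fold diluted 0–100 µM. Plates were incubated 24 h at 37 °C aerobically and absorbance read at 600 nm. FICI = MIC(compound, combined)/MIC(compound alone) + MIC(colistin, combined)/MIC(colistin alone), with synergy at FICI < 0.5. Plates were run in duplicate.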

Data set [3] has as its system Escherichia coli. As to the kind of experiment: Colistin adjuvant activity against colistin-resistant Escherichia coli A50 assessed as colistin MIC by measuring potentiation fold incubated for 24 hrs under aerobic condition by two fold serial dilution method relative to colistin alone. Type of data set: functional.
The test system of data set [4] is Klebsiella pneumoniae. As to the kind of experiment: Colistin adjuvant activity against colistin-resistant Klebsiella pneumoniae BA03057 assessed as antibacterial effect by measuring colistin MIC incubated for 24 hrs under aerobic condition by two fold serial dilution method. Format: functional.
For data set [5], the system named is Escherichia coli. The data set can be described thus: Colistin adjuvant activity against colistin-resistant Escherichia coli A50 assessed as antibacterial effect by measuring colistin MIC incubated for 24 hrs under aerobic condition by two fold serial dilution method. Type of data set: functional.
The subject of data set [6] is Klebsiella pneumoniae. The data set can be described thus: Antibacterial activity against chromosomally-mediated resistant Klebsiella pneumoniae BA03057 assessed as inhibition of visible bacterial growth measured after 20 hrs under aerobic condition by two fold serial dilution assay. Type of data set: functional.
The subject of data set [7] is Escherichia coli. As to the kind of experiment: Antibacterial activity against colistin resistant Escherichia coli A50 harboring mcr-1 gene assessed as inhibition of visible bacterial growth measured after 20 hrs under aerobic condition by two fold serial dilution assay. Type of data set: functional.
For data set [8], the system named is Klebsiella pneumoniae. The data set can be described thus: Antibacterial activity against Klebsiella pneumoniae ATCC700603 assessed as inhibition of visible bacterial growth measured after 20 hrs under aerobic condition by two fold serial dilution assay. Format: functional. A digest of the protocol:
(§1)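 Broth microdilution following EUCAST. Compound was tested at final well concentrations of 0.25–128 µg/mL against 5.10^5 CFU/mL inoculum, incubated 20 h at 37 °C aerobically. MIC was taken as the lowest concentration with no visible growth. There were three independent experiments per strain.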

In data set [9] the test system is Klebsiella pneumoniae. As to the kind of experiment: Colistin adjuvant activity against colistin-resistant Klebsiella pneumoniae BA03057 assessed as colistin MIC by measuring potentiation fold incubated for 24 hrs under aerobic condition by two fold serial dilution method relative to colistin alone. Type of data set: functional.
Data set [10] has as its system Escherichia coli. The data set can be described thus: Antibacterial activity against colistin resistant Escherichia coli NTCC 13846 harboring mcr-1 gene assessed as inhibition of visible bacterial growth measured after 20 hrs under aerobic condition by two fold serial dilution assay. Format: functional.
The subject of data set [11] is Pseudomonas aeruginosa. The data set can be described thus: Antibacterial activity against chromosomally-mediated colistin resistant Pseudomonas aeruginosa 10039 assessed as inhibition of visible bacterial growth measured after 20 hrs under aerobic condition by two fold serial dilution assay. Format: functional.
Data set [12] has as its system Escherichia coli. As to the kind of experiment: Antibacterial activity against Escherichia coli ATCC25922 assessed as inhibition of visible bacterial growth measured after 20 hrs under aerobic condition by two fold serial dilution assay. Format: functional. A digest of the protocol:
as §1

The test system of data set [13] is Pseudomonas aeruginosa. The data set can be described thus: Antibacterial activity against Pseudomonas aeruginosa ATCC27853 assessed as inhibition of visible bacterial growth measured after 20 hrs under aerobic condition by two fold serial dilution assay. Type of data set: functional. A digest of the protocol: as §1
In data set [14] the test system is Pseudomonas aeruginosa. The data set can be described thus: Antibacterial activity against chromosomally-mediated colistin resistant Pseudomonas aeruginosa 15080 assessed as inhibition of visible bacterial growth measured after 20 hrs under aerobic condition by two fold serial dilution assay. Format: functional.
For data set [15], the system named is Erythrocyte. As to the kind of experiment: Hemolytic activity in sheep RBC assessed as hemolysis at 1600 uM measured after 1 hr by fluorescence microscopic analysis. Format: toxicity, cell-based, Ovis aries.
Data set [16] concerns Erythrocyte. The data set can be described thus: Hemolytic activity in sheep RBC assessed as hemolysis at 25 uM measured after 1 hr by fluorescence microscopic analysis. Type of data set: toxicity, cell-based, Ovis aries. A digest of the protocol: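 Sheep erythrocytes, PBS-washed, were treated at 5% (v/v) with compound (25–800 µM) in 5% (v/v) DMSO for 1 h at 37 °C, shaking at 100 rpm. Controls were 0.5% Triton X-100 (positive) and PBS (negative). After centrifugation at 1000 g, 4 °C, hemolysis was assessed visually and by absorbance (750–600 nm) as percent RBC survival. Triplicate.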

Data set [17] relates to Erythrocyte. The data set can be described thus: Hemolytic activity in sheep RBC assessed as RBC deformation at 800 uM measured after 1 hr by fluorescence microscopic analysis. Type of data set: toxicity, cell-based, Ovis aries. Put shortly:
(§2)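 PBS-washed sheep erythrocytes were exposed to compound in PBS at 25–800 µM, or 25 µM plus colistin 1 µg/mL. Each reaction held 5% (v/v) RBCs and 5% (v/v) DMSO, incubated 1 h at 37 °C with 100 rpm agitation, then centrifuged at 1000 g, 4 °C. Cell shape was examined by optical microscopy. Triplicates.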

Data set [18] is described as follows: Hemolytic activity in sheep RBC assessed as survival rate at 25 uM measured after 1 hr in presence of colistin by fluorescence microscopic analysis relative to control. Type of data set: toxicity, cell-based, Ovis aries, Erythrocyte. Particulars: sheep red blood cells (erythrocytes), read-out: Survival. A digest of the protocol: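 Washed sheep erythrocytes in PBS, 5% (v/v) final with 5% (v/v) DMSO, given 25 µM agent plus colistin 1 µg/mL; 1 h at 37 °C, shaking 100 rpm; Triton X-100 0.5% positive and PBS negative controls; cells spun off at 1000 g, 4 °C; absorbance (750–600 nm) read as % RBC survival; triplicate; shape checked by optical microscopy.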

The subject of data set [19] is Erythrocyte. The data set can be described thus: Hemolytic activity in sheep RBC assessed as RBC deformation at 25 uM measured after 1 hr in presence of colistin by fluorescence microscopic analysis. Type of data set: toxicity, cell-based, Ovis aries. Put shortly:
as §2

Structures are written as SMILES. A value given as a limit tells only on which side of the number the result lay.

For `O=C(NCCc1c[nH]c2ccccc12)Nc1cccc(Cl)c1`, the minimum inhibitory concentration (MIC) in the data set with Pseudomonas aeruginosa [1] was greater than 128 µg/mL; in the data set on Klebsiella pneumoniae [4], 2 µg/mL; in the data set with Escherichia coli [5], 8 µg/mL; in the data set with Klebsiella pneumoniae [6], greater than 128 µg/mL; with Escherichia coli [7], greater than 128 µg/mL; with Klebsiella pneumoniae [8] it was greater than 128 µg/mL. Besides, the MIC in the data set with Escherichia coli [10], with Pseudomonas aeruginosa [11], in the data set on Escherichia coli [12], in the data set with Pseudomonas aeruginosa [13] and in the data set on Pseudomonas aeruginosa [14] was greater than 128 µg/mL throughout. Further, the “fractional inhibitory concentration index (FICI)” value in the data set with Klebsiella pneumoniae [2] came out at 0.062. Further, the figures for the “fold change (FC)” value in the data set with Escherichia coli [3] and in the data set on Klebsiella pneumoniae [9] were 1 and 0.031, respectively.
Take `O=C(NCCc1c[nH]c2ccccc12)Nc1ccc(C(F)(F)F)cc1`: the MIC is greater than 128 µg/mL with Pseudomonas aeruginosa [1]; 2 µg/mL with Klebsiella pneumoniae [4]; 8 µg/mL with Escherichia coli [5]; greater than 128 µg/mL in the data set on Klebsiella pneumoniae [6]; greater than 128 µg/mL with Escherichia coli [7]; greater than 128 µg/mL in the data set on Klebsiella pneumoniae [8]. Further, the MIC in the data set on Escherichia coli [10], with Pseudomonas aeruginosa [11], in the data set with Escherichia coli [12], in the data set with Pseudomonas aeruginosa [13] and with Pseudomonas aeruginosa [14] was greater than 128 µg/mL throughout. The “fractional inhibitory concentration index (FICI)” value with Klebsiella pneumoniae [2] came to 0.167. Also, the “fold change (FC)” value is 1 in the data set on Escherichia coli [3] and 0.031 in the data set on Klebsiella pneumoniae [9].
On to `O=C(NCCc1c[nH]c2ccccc12)Nc1ccccc1Br`, for which the minimal inhibitory concentration (MIC) with Pseudomonas aeruginosa [1] was greater than 128 µg/mL; in the data set with Klebsiella pneumoniae [4] it was 2 µg/mL; in the data set on Escherichia coli [5], 4 µg/mL; with Klebsiella pneumoniae [6], greater than 128 µg/mL; in the data set with Escherichia coli [7], greater than 128 µg/mL; in the data set on Klebsiella pneumoniae [8], greater than 128 µg/mL. Further, the MIC in the data set on Escherichia coli [10], in the data set with Pseudomonas aeruginosa [11], in the data set with Escherichia coli [12], with Pseudomonas aeruginosa [13] and with Pseudomonas aeruginosa [14] was greater than 128 µg/mL each time. Besides, the “fractional inhibitory concentration index (FICI)” value in the data set on Klebsiella pneumoniae [2] was 0.31. The “fold change (FC)” value turned out to be 0.5 with Escherichia coli [3] and 0.031 with Klebsiella pneumoniae [9].
With `CCCCCCNC(=O)NCCc1c[nH]c2ccccc12`, the MIC with Pseudomonas aeruginosa [1] was greater than 128 µg/mL; in the data set with Klebsiella pneumoniae [4] it was 2 µg/mL; in the data set on Escherichia coli [5], 4 µg/mL; in the data set on Klebsiella pneumoniae [6], greater than 128 µg/mL; in the data set on Escherichia coli [7], greater than 128 µg/mL; in the data set on Klebsiella pneumoniae [8] it was greater than 128 µg/mL. Further, the minimum inhibitory concentration (MIC) in the data set with Escherichia coli [10], in the data set with Pseudomonas aeruginosa [11], with Escherichia coli [12], in the data set with Pseudomonas aeruginosa [13] and in the data set with Pseudomonas aeruginosa [14] was greater than 128 µg/mL throughout. The “fractional inhibitory concentration index (FICI)” value with Klebsiella pneumoniae [2] is given as 0.143. Also, the figures for the “fold change (FC)” value with Escherichia coli [3] and with Klebsiella pneumoniae [9] were 0.5 and 0.031, respectively.
In the case of `O=C(NCCc1c[nH]c2ccccc12)Nc1cccc(F)c1`, the MIC with Pseudomonas aeruginosa [1] is greater than 128 µg/mL; with Klebsiella pneumoniae [4] it was 1 µg/mL; with Escherichia coli [5], 4 µg/mL; with Klebsiella pneumoniae [6] it was greater than 128 µg/mL; with Escherichia coli [7] it was greater than 128 µg/mL; in the data set with Klebsiella pneumoniae [8] it was greater than 128 µg/mL. For the same molecule, the minimum inhibitory concentration (MIC) with Escherichia coli [10], in the data set with Pseudomonas aeruginosa [11], in the data set with Escherichia coli [12], in the data set on Pseudomonas aeruginosa [13] and with Pseudomonas aeruginosa [14] was greater than 128 µg/mL throughout. Moreover, the Activity entry with Erythrocyte [15], in the data set on Erythrocyte [16], with Erythrocyte [17] and in the data set on Erythrocyte [19] was “Non-Toxic” each time. The “fractional inhibitory concentration index (FICI)” value in the data set on Klebsiella pneumoniae [2] came out at 0.073. Further, the “fold change (FC)” value in the data set with Escherichia coli [3] turned out to be 0.5. Further, in [18], the viability at 1 h, 25 µM turned out to be 96%.

The term MIC denotes the lowest concentration found to suppress growth.
